Key:
[1] = Passive membrane permeability of the compound at 50 uM after 18 hrs by PAMPA; type: ADME; conditions: read-out: Peff
Procedure, shortened: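 PAMPA: 50 μM donor solution in PBS/EtOH 70:30 over PVDF membrane precoated with PBL/dodecane (20 mg/mL); PBS/EtOH acceptor; 18 h at 20 °C without shaking; duplicates; donor and acceptor concentrations by UV absorbance corrected against vehicle.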

[2] = biological target: cGMP-specific 3',5'-cyclic phosphodiesterase (Homo sapiens, UniProt O76074); assay: Inhibition of full length recombinant human N-terminal GST-tagged PDE5A1 expressed in baculovirus infected Sf9 cells using cGMP as substrate after 30 mins by HTRF assay
[3] = biological target: Histone deacetylase 1 (Homo sapiens, UniProt Q13547); assay: Inhibition of full length recombinant human C-terminal His/Flag-tagged HDAC1 expressed in baculovirus infected Sf9 cells using fluorogenic HDAC substrate after 30 mins by fluorescence analysis
Chain of Histone deacetylase 1 (Q13547 whole entry): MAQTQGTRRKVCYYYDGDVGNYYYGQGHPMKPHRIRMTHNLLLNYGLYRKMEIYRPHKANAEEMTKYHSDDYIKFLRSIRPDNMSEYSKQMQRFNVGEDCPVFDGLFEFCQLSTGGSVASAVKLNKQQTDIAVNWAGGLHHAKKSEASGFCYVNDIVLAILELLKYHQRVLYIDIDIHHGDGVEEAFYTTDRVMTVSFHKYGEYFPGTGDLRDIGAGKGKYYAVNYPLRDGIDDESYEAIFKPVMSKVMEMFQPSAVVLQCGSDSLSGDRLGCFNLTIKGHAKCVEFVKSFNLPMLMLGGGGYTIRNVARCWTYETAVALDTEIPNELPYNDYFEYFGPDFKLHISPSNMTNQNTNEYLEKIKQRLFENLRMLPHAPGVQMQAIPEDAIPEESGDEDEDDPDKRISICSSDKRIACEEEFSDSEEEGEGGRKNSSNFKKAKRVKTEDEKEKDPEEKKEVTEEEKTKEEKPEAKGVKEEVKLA
Procedure, shortened: (§1)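 Full-length human recombinant HDAC1 (0.4 μg/mL final), HDAC2 (1.5 μg/mL), HDAC3/NCOR2 (0.1 μg/mL) or HDAC6 (3.6 μg/mL) with 10 μM fluorogenic acetyl-lysine substrate and 0.1 mg/mL BSA, 1% DMSO, 30 min at 37 °C; lysine developer 20 min at room temperature; fluorescence ex 355/em 460 nm. Vehicle = positive control, no enzyme = negative; IC50 from curve fit.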

[4] = biological target: Histone deacetylase 2 (Homo sapiens, UniProt Q92769); assay: Inhibition of full length recombinant human C-terminal His-tagged HDAC2 expressed in baculovirus infected Sf9 cells using fluorogenic HDAC substrate after 30 mins by fluorescence analysis; procedure, shortened: as §1
Chain of Histone deacetylase 2 (Q92769 whole entry): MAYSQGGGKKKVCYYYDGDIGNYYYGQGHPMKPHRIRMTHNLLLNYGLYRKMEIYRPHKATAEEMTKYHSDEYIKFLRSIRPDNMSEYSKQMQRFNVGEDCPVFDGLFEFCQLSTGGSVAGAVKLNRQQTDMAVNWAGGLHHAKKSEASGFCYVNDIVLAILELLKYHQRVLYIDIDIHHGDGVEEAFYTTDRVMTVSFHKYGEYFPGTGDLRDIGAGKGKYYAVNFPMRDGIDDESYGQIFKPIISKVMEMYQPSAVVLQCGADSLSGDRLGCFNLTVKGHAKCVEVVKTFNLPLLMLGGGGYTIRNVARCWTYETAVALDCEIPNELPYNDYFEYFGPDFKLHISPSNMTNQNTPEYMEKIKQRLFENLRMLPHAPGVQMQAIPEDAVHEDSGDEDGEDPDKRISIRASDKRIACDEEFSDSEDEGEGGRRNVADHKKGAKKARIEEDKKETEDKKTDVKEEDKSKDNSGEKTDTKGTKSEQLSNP

[5] = Selectivity ratio of pLC50 for mouse primary glial cells to pLC50 for human THLE2 cells; type: ADME, cell-based; conditions: mouse primary glial cells versus THLE2 cells
[6] = biological target: T1, Protein deacetylase HDAC6 (Homo sapiens, UniProt Q9UBN7); assay: Inhibition of full length recombinant human N-terminal GST tagged HDAC6 expressed in baculovirus infected Sf9 cells using fluorogenic HDAC substrate after 30 mins by fluorescence analysis; procedure, shortened: as §1
T1 sequence (Q9UBN7 whole entry): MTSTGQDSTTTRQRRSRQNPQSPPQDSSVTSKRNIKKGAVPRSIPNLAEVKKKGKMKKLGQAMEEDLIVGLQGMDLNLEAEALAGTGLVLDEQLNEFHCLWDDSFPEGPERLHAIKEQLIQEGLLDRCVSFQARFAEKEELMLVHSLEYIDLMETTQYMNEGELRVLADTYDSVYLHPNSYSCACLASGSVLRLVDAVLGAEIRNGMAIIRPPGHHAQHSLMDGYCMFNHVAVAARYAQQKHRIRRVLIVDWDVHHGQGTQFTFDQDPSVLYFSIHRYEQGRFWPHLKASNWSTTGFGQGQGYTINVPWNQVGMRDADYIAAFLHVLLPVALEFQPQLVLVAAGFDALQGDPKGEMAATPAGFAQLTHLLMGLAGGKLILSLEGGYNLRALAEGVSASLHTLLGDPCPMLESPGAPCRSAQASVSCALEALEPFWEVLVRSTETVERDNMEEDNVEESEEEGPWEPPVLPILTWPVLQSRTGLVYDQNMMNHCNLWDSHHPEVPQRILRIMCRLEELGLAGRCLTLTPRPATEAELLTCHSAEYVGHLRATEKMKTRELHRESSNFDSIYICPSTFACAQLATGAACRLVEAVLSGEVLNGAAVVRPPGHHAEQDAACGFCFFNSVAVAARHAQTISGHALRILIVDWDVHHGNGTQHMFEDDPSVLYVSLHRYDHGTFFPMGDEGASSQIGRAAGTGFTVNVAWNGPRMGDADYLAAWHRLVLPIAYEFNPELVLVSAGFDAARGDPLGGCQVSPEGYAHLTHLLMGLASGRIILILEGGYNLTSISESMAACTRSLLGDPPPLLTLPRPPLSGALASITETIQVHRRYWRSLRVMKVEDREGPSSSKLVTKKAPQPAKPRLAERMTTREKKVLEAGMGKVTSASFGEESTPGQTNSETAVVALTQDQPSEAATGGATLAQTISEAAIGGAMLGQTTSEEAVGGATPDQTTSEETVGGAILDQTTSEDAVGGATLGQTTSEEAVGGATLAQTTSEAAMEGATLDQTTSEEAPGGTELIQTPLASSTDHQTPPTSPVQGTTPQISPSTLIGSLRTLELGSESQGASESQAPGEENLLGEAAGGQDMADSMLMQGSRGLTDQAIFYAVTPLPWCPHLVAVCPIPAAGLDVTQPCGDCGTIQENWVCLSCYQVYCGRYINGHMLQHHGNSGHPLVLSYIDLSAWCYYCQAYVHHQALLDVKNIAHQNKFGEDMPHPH

[7] = Cytotoxicity against human THLE2 cells assessed as reduction in cell viability after 72 hrs by ATP Vialight assay; type: toxicity, cell-based, THLE-2; conditions: read-out: LC50
Procedure, shortened: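 Immortalized human liver THLE-2 cells in BEGM with 0.7 μg/mL phosphoethanolamine, 0.5 ng/mL EGF, antibiotics and 10% FBS, seeded at 10,000 cells/well and left 24 h at 37 °C. Compounds were added at final 0–100 μM in 1% DMSO for 72 h. Cellular ATP was read by luminescence after 45 min lysis.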

[8] = Selectivity ratio of pIC50 for full length recombinant human N-terminal GST tagged HDAC6 expressed in baculovirus infected Sf9 cells to pIC50 for full length recombinant human C-terminal His/Flag-tagged HDAC1 expressed in baculovirus infected Sf9 cells

SMILES | Papp at 18 h, 50 µM [1] [×10⁻⁶ cm/s] | IC50 [2] [nM] | IC50 [3] [nM] | IC50 [4] [nM] | selectivity ratio [5] | IC50 [6] [nM] | CC50 at 72 h [7] [nM] | Ratio pIC50 [8]
CCCc1nn(C)c2c(=O)[nH]c(-c3cc(-c4ccc(C(=O)NO)nc4)ccc3OCC)nc12 | 1.52 | 4 | 2360 | > 20000 | < 0.4 | 861 | – | –
CCCc1nn(C)c2c(=O)[nH]c(-c3cc(-c4ccc(C(=O)NO)cn4)ccc3OCC)nc12 | 0.92 | 4 | 354 | 1870 | < 0.4 | 79 | – | –
CCCc1nn(C)c2c(=O)[nH]c(-c3cc(Cc4ccc(/C=C/C(=O)NO)cc4)ccc3OCC)nc12 | – | 122 | 1530 | > 20000 | – | 1790 | – | –
CCCc1nn(C)c2c(=O)[nH]c(-c3cc(C4CCC(CC(=O)NO)CC4)ccc3OCC)nc12 (stereo not given) | – | 70 | 6910 | > 20000 | – | 5130 | – | –
CCCc1nn(C)c2c(=O)[nH]c(-c3cc(CN4CCC(C(=O)NO)CC4)ccc3OCC)nc12 | – | 207 | 7620 | > 20000 | – | 9640 | – | –
CCCc1nn(C)c2c(=O)[nH]c(-c3cc(S(=O)(=O)N4CCN(C)CC4)ccc3OCC)nc12 | 2.75 | – | – | – | – | – | > 100000 | –
CCCc1nn(C)c2c(=O)[nH]c(-c3cc(NCC4CCN(c5ncc(C(=O)NO)cn5)CC4)ccc3OCC)nc12 | – | 17 | 118 | 712 | – | 709 | – | > 0.6
CCCc1nn(C)c2c(=O)[nH]c(-c3cc(C(=O)NO)ccc3OCC)nc12 | – | 5 | 6420 | > 20000 | – | > 20000 | – | –
CCCc1nn(C)c2c(=O)[nH]c(-c3cc(OC4CCC(C(=O)NO)CC4)ccc3OCC)nc12 (stereo not given) | – | 11 | 2440 | 9830 | – | 2330 | – | –
CCCc1nn(C)c2c(=O)[nH]c(-c3cc(CCC(=O)NO)ccc3OCC)nc12 | – | 46 | 4810 | > 20000 | – | 2120 | – | –
CCCc1nn(C)c2c(=O)[nH]c(-c3cc(CN4CC(C(=O)NO)C4)ccc3OCC)nc12 | – | 303 | > 20000 | > 20000 | – | > 10000 | – | –
CCCc1nn(C)c2c(=O)[nH]c(-c3cc(N4CCC5(CCN(c6ncc(C(=O)NO)cn6)CC5)C4)ccc3OCC)nc12 | – | 74 | 443 | 1850 | – | 1900 | – | > 0.6
CCCc1nn(C)c2c(=O)[nH]c(-c3cc(CC(=O)NO)ccc3OCC)nc12 | – | 19 | > 20000 | > 20000 | – | > 20000 | – | –
CCCc1nn(C)c2c(=O)[nH]c(-c3cc(C4CC4C(=O)NO)ccc3OCC)nc12 (stereo not given) | – | 20 | 8750 | > 20000 | – | 5370 | – | –
CCCc1nn(C)c2c(=O)[nH]c(-c3cc(N4CCC5(CCC(C(=O)NO)C5)CC4)ccc3OCC)nc12 (stereo not given) | – | 12 | 12900 | > 20000 | – | 4340 | – | –
CCCc1nn(C)c2c(=O)[nH]c(-c3cc(S(=O)(=O)N4CCN(CCCC(=O)NO)CC4)ccc3OCC)nc12 | – | 2 | 1100 | 4640 | – | 360 | – | –
CCCc1nn(C)c2c(=O)[nH]c(-c3cc(CC4CCN(CCC(=O)NO)CC4)ccc3OCC)nc12 | – | 57 | > 20000 | > 20000 | – | > 20000 | – | –
CCCc1nn(C)c2c(=O)[nH]c(-c3cc(NC4CCC(C(=O)NO)CC4)ccc3OCC)nc12 (stereo not given) | – | 22 | 5980 | > 20000 | – | 12700 | – | –
CCCc1nn(C)c2c(=O)[nH]c(-c3cc(-c4ccc(C(=O)NO)o4)ccc3OCC)nc12 | – | 5 | > 20000 | > 20000 | – | 5570 | – | –
CCCc1nn(C)c2c(=O)[nH]c(-c3cc(N4CCC(CCC(=O)NO)CC4)ccc3OCC)nc12 | – | 24 | 603 | 2030 | – | 1060 | – | –
CCCc1nn(C)c2c(=O)[nH]c(-c3cc(NCCC(=O)NO)ccc3OCC)nc12 | – | 44 | 7080 | > 20000 | – | 10400 | – | –
CCCc1nn(C)c2c(=O)[nH]c(-c3cc(S(=O)(=O)N4CCN(CCC(=O)NO)CC4)ccc3OCC)nc12 | – | 3 | 10500 | > 20000 | – | 2360 | – | –
CCCc1nn(C)c2c(=O)[nH]c(-c3cc(N4CCCC5(CCC(C(=O)NO)CC5)C4)ccc3OCC)nc12 (stereo not given) | – | 40 | 9270 | > 20000 | – | 10100 | – | –
CCCc1nn(C)c2c(=O)[nH]c(-c3cc(NC4CCN(c5ccc(C(=O)NO)cc5)CC4)ccc3OCC)nc12 | – | 20 | 7810 | 17500 | – | 1600 | – | –
CCCc1nn(C)c2c(=O)[nH]c(-c3cc(S(=O)(=O)N4CCC(CCC(=O)NO)CC4)ccc3OCC)nc12 | – | 0.5 | 406 | 1940 | – | 87 | – | –
CCCc1nn(C)c2c(=O)[nH]c(-c3cc(Oc4ccc(C(=O)NO)cc4)ccc3OCC)nc12 | 3.68 | 23 | 566 | 2250 | < 0.4 | 196 | – | –

— ChEMBL document CHEMBL3860059, “Design, Synthesis, and Biological Evaluation of First-in-Class Dual Acting Histone Deacetylases (HDACs) and Phosphodiesterase 5 (PDE5) Inhibitors for the Treatment of Alzheimer's Disease” (J Med Chem, 2016)
